{"source": "ChEMBL document CHEMBL4382192", "about": "“Discovery of a potent dual ALK and EGFR T790M inhibitor” (Eur J Med Chem, 2017)", "key": {"[1]": {"test": "Cmax in mouse at 10 mg/kg, po", "format": "ADME, organism-based", "parameters": "dose 10 mg/kg, route oral", "conditions": "in vivo"}, "[2]": {"target": "Tyrosine-protein kinase ABL1 (Homo sapiens) (UniProt P00519)", "test": "Binding affinity to wild-type human non-phosphorylated ABL1 (S229 to K512 residues) expressed in mammalian expression system assessed as residual binding level at 1 uM by Kinomescan method relative to control"}, "[3]": {"target": "Calcium/calmodulin-dependent protein kinase type II subunit gamma (Homo sapiens) (UniProt Q13555)", "test": "Binding affinity to wild-type human partial length CAMK2G (R9 to A303 residues) expressed in bacterial expression system assessed as residual binding level at 1 uM by Kinomescan method relative to control"}, "[4]": {"target": "Cyclin-dependent kinase 3 (Homo sapiens) (UniProt Q00526)", "test": "Binding affinity to wild-type human full length CDK3 (M1 to H305 residues) expressed in bacterial expression system assessed as residual binding level at 1 uM by Kinomescan method relative to control"}, "[5]": {"target": "Casein kinase I isoform alpha-like (Homo sapiens) (UniProt Q8N752)", "sequence (Q8N752 whole entry, the tested form may be a part, canonical isoform)": "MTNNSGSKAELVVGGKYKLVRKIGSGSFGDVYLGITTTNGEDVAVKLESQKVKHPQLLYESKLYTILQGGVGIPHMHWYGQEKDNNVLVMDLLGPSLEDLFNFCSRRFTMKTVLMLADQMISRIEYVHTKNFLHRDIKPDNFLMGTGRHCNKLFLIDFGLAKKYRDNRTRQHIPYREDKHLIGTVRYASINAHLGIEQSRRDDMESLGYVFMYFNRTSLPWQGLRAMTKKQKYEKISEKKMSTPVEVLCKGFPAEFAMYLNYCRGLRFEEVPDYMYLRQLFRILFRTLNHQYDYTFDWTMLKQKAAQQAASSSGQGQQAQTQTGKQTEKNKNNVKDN", "test": "Binding affinity to wild-type human full length CSNK1A1L (M1 to N337 residues) expressed in bacterial expression system assessed as residual binding level at 1 uM by Kinomescan method relative to control"}, "[6]": {"target": "Epithelial discoidin domain-containing receptor 1 (Homo sapiens) (UniProt Q08345)", "sequence (Q08345 whole entry, the tested form may be a part)": "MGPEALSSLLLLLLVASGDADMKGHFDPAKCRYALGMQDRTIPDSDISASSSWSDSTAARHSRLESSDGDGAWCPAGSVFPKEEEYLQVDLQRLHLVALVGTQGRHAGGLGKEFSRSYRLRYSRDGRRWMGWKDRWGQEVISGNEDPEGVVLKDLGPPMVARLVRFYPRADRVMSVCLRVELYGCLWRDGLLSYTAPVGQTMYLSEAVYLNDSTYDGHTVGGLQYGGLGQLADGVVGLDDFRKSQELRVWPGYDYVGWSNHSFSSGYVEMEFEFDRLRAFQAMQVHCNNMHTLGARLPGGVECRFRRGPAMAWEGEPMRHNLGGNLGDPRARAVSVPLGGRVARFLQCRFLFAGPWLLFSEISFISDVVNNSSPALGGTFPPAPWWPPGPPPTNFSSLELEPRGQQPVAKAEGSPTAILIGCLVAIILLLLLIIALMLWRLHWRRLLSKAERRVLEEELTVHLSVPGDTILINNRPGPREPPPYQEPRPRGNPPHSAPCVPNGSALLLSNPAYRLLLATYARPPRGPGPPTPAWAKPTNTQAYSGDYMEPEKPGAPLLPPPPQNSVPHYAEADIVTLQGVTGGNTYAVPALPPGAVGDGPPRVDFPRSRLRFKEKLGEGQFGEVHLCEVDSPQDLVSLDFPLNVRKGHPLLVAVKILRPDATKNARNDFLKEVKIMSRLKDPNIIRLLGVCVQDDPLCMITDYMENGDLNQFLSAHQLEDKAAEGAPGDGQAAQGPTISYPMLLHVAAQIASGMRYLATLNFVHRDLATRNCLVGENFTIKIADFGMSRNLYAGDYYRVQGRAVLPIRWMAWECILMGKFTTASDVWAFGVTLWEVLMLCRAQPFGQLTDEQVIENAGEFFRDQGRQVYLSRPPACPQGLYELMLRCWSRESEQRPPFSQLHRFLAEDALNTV", "test": "Binding affinity to wild-type human partial length DDR1 (R565 to V876 residues) expressed in bacterial expression system assessed as residual binding level at 1 uM by Kinomescan method relative to control"}, "[7]": {"target": "Tyrosine-protein kinase HCK (Homo sapiens) (UniProt P08631)", "sequence (P08631 2-526 limits assumed)": "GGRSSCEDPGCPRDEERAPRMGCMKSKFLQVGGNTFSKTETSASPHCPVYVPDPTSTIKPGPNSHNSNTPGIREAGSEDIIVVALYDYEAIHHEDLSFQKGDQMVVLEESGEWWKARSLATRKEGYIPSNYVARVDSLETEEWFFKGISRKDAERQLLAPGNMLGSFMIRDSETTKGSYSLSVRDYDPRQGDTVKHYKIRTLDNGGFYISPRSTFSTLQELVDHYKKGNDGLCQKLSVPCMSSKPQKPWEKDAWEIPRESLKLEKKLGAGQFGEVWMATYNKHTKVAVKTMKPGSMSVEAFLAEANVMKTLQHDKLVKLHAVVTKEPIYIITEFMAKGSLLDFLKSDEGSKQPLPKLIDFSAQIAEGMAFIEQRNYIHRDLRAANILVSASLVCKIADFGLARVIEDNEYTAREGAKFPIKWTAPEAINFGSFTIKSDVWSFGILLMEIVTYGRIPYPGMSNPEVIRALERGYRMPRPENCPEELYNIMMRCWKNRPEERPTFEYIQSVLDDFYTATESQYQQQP", "test": "Binding affinity to wild-type human full length HCK (M22 to P526 residues) expressed in bacterial expression system assessed as residual binding level at 1 uM by Kinomescan method relative to control", "procedure,_shortened": "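Single-point kinome-wide KINOMEscan binding panel, test compound at 1 μM, run by the provider's standard protocol.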"}, "[8]": {"target": "Tyrosine-protein kinase JAK1 (Homo sapiens) (UniProt P23458)", "test": "Binding affinity to wild-type human partial length JAK1 JH1 catalytic domain (V856 to K1154 residues) expressed in bacterial expression system assessed as residual binding level at 1 uM by Kinomescan method relative to control"}, "[9]": {"target": "Tyrosine-protein kinase JAK3 (Homo sapiens) (UniProt P52333)", "test": "Binding affinity to wild-type human partial length JAK3 JH1 catalytic domain (I781 to S1124 residues) expressed in mammalian expression system assessed as residual binding level at 1 uM by Kinomescan method relative to control"}, "[10]": {"target": "Serine/threonine-protein kinase MARK1 (Homo sapiens) (UniProt Q9P0L2)", "test": "Binding affinity to wild-type human partial length MARK1 (Q30 to T341 residues) expressed in bacterial expression system assessed as residual binding level at 1 uM by Kinomescan method relative to control"}, "[11]": {"target": "Muscle, skeletal receptor tyrosine-protein kinase (Homo sapiens) (UniProt O15146)", "sequence (O15146 whole entry, the tested form may be a part)": "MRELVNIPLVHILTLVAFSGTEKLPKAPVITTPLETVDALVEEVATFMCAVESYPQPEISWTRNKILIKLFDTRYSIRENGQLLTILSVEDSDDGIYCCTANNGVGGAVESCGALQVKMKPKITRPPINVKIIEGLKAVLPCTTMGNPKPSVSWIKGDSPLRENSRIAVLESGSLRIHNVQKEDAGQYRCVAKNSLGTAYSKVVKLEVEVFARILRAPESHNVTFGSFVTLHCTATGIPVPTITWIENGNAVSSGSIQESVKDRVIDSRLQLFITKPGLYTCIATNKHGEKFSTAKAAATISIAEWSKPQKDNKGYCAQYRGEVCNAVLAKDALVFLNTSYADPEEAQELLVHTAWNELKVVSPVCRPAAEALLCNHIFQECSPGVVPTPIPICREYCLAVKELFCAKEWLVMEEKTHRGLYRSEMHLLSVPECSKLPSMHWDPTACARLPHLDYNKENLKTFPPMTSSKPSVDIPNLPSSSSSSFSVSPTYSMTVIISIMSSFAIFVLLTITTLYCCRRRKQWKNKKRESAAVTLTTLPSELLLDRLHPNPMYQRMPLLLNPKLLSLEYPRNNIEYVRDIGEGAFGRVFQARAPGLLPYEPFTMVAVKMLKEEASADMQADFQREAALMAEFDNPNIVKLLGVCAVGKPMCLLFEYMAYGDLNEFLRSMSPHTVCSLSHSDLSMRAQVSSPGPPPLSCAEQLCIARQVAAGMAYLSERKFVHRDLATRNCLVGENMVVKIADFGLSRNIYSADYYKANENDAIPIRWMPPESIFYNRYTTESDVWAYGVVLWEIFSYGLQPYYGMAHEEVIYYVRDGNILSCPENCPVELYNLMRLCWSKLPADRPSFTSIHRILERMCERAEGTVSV", "test": "Binding affinity to wild-type human partial length MUSK (M553 to V869 residues) expressed in bacterial expression system assessed as residual binding level at 1 uM by Kinomescan method relative to control"}, "[12]": {"target": "Serine/threonine-protein kinase 38 (Homo sapiens) (UniProt Q15208)", "test": "Binding affinity to wild-type human partial length NDR1 (N33 to E449 residues) expressed in mammalian expression system assessed as residual binding level at 1 uM by Kinomescan method relative to control"}, "[13]": {"target": "Mitogen-activated protein kinase 14 (Homo sapiens) (UniProt Q16539)", "test": "Binding affinity to wild-type human full length p38-alpha (M1 to S360 residues) expressed in bacterial expression system assessed as residual binding level at 1 uM by Kinomescan method relative to control"}, "[14]": {"target": "Mitogen-activated protein kinase 13 (Homo sapiens) (UniProt O15264)", "sequence (O15264 whole entry, the tested form may be a part)": "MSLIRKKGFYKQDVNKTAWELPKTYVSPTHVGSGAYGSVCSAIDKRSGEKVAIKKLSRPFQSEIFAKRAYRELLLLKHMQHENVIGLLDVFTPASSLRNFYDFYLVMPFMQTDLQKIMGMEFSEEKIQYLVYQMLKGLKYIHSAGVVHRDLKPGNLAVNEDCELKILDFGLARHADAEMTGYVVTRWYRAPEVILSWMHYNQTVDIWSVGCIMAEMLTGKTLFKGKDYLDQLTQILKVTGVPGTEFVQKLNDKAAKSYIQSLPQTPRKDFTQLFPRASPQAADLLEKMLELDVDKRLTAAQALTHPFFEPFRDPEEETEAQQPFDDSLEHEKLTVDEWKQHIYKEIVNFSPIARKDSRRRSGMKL", "test": "Binding affinity to wild-type human full length p38-delta (M1 to L365 residues) expressed in bacterial expression system assessed as residual binding level at 1 uM by Kinomescan method relative to control"}, "[15]": {"system": "Phosphatidylinositol 4,5-bisphosphate 3-kinase catalytic subunit alpha isoform (Homo sapiens), P42336 [E545A]", "test": "Binding affinity to human partial length PIK3CA E545A mutant (R108 to N1068 residues) expressed in mammalian expression system assessed as residual binding level at 1 uM by Kinomescan method relative to control"}, "[16]": {"target": "Serine/threonine-protein kinase pim-3 (Homo sapiens) (UniProt Q86V86)", "test": "Binding affinity to wild-type human partial length PIM3 (G16 to A317 residues) expressed in bacterial expression system assessed as residual binding level at 1 uM by Kinomescan method relative to control"}, "[17]": {"target": "Protein kinase C eta type (Homo sapiens) (UniProt P24723)", "sequence (P24723 whole entry, the tested form may be a part)": "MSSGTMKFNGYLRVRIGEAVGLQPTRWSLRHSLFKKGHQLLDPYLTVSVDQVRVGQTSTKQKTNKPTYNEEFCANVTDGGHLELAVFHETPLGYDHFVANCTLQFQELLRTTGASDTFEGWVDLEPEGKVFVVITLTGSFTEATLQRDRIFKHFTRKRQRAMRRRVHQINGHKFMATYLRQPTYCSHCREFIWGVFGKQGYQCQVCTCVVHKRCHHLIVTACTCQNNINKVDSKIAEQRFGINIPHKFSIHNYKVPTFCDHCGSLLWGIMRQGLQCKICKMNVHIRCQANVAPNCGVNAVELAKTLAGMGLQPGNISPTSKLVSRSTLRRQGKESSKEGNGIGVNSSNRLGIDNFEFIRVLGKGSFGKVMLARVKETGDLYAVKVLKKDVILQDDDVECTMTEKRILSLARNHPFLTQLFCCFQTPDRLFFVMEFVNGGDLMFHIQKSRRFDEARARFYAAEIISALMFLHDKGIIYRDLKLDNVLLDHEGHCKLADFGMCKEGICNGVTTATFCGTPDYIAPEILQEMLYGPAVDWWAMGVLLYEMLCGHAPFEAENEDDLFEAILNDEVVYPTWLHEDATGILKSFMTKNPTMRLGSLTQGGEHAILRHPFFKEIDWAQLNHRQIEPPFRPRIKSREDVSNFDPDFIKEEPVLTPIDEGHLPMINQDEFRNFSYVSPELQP", "test": "Binding affinity to wild-type human partial length PRKCH (S324 to P683 residues) expressed in bacterial expression system assessed as residual binding level at 1 uM by Kinomescan method relative to control"}, "[18]": {"target": "Serine/threonine-protein kinase D2 (Homo sapiens) (UniProt Q9BZL6)", "test": "Binding affinity to wild-type human partial length PRKD2 (A519 to E838 residues) expressed in bacterial expression system assessed as residual binding level at 1 uM by Kinomescan method relative to control"}, "[19]": {"target": "Serine/threonine-protein kinase PRP4 homolog (Homo sapiens) (UniProt Q13523)", "test": "Binding affinity to wild-type human partial length PRP4 (D657 to I1007 residues) expressed in bacterial expression system assessed as residual binding level at 1 uM by Kinomescan method relative to control"}, "[20]": {"target": "Receptor-interacting serine/threonine-protein kinase 1 (Homo sapiens) (UniProt Q13546)", "sequence (Q13546 whole entry, the tested form may be a part)": "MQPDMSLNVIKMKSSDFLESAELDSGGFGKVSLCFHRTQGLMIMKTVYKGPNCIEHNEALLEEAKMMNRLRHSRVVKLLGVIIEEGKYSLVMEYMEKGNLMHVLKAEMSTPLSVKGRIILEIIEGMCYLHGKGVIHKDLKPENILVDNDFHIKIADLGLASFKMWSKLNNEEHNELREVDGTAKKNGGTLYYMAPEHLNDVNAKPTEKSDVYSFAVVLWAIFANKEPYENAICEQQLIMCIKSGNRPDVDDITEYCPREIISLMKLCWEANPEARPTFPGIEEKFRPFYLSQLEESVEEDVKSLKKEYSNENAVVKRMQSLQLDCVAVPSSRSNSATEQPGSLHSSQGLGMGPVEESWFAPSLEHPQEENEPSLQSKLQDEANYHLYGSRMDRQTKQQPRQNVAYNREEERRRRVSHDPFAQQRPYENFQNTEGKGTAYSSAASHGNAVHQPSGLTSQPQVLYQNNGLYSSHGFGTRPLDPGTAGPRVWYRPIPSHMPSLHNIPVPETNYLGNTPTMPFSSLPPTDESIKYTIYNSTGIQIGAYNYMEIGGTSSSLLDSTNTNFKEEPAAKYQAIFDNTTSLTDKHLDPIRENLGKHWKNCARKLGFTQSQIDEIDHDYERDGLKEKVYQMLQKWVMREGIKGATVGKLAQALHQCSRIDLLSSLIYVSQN", "test": "Binding affinity to wild-type human partial length RIPK1 (M1 to K305 residues) expressed in bacterial expression system assessed as residual binding level at 1 uM by Kinomescan method relative to control"}, "[21]": {"target": "Ribosomal protein S6 kinase beta-1 (Homo sapiens) (UniProt P23443)", "sequence (P23443 whole entry, looked up, the tested form may be a part)": "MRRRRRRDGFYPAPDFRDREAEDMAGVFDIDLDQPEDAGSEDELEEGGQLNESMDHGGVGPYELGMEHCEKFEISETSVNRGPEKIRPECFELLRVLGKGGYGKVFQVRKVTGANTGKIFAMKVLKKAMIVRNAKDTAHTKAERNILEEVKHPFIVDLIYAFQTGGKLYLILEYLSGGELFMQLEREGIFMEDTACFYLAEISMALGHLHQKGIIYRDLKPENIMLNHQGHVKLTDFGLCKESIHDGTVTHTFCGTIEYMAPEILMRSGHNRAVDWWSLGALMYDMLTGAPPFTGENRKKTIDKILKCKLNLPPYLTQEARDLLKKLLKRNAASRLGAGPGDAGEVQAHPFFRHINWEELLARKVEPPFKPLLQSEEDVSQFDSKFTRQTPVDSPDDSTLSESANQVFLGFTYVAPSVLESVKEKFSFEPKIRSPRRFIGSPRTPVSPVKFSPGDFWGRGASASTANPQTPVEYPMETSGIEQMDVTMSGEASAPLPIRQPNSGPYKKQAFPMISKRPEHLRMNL", "test": "Binding affinity to wild-type human partial length S6K1 (M1 to S421 residues) expressed in mammalian expression system assessed as residual binding level at 1 uM by Kinomescan method relative to control"}, "[22]": {"target": "Serine/threonine-protein kinase SBK1 (Homo sapiens) (UniProt Q52WX2)", "test": "Binding affinity to wild-type human partial length SBK1 (P23 to P348 residues) expressed in mammalian expression system assessed as residual binding level at 1 uM by Kinomescan method relative to control"}, "[23]": {"target": "Serine/threonine-protein kinase WNK3 (Homo sapiens) (UniProt Q9BYP7)", "test": "Binding affinity to wild-type human partial length WNK3 (M1 to D434 residues) expressed in mammalian expression system assessed as residual binding level at 1 uM by Kinomescan method relative to control"}, "[24]": {"target": "Serine/threonine-protein kinase 32A (Homo sapiens) (UniProt Q8WU08)", "test": "Binding affinity to wild-type human full length YANK1 (M1 to L396 residues) expressed in mammalian expression system assessed as residual binding level at 1 uM by Kinomescan method relative to control"}}}
{"smiles": "C=CC(=O)Nc1cc(Nc2ncc(Cl)c(Nc3ccccc3S(=O)(=O)C(C)C)n2)c(OC)cc1N(C)CCN(C)C", "values": [{"measurement": "Cmax", "setting": "[1]", "result": 520, "unit": "ng/mL"}, {"measurement": "Activity", "setting": "[2]", "result": 8.4, "unit": "%"}, {"measurement": "Activity", "setting": "[3]", "result": 26, "unit": "%"}, {"measurement": "Activity", "setting": "[4]", "result": 94, "unit": "%"}, {"measurement": "Activity", "setting": "[5]", "result": 86, "unit": "%"}, {"measurement": "Activity", "setting": "[6]", "result": 16, "unit": "%"}, {"measurement": "Activity", "setting": "[7]", "result": 49, "unit": "%"}, {"measurement": "Activity", "setting": "[8]", "result": 78, "unit": "%"}, {"measurement": "Activity", "setting": "[9]", "result": 0, "unit": "%"}, {"measurement": "Activity", "setting": "[10]", "result": 40, "unit": "%"}, {"measurement": "Activity", "setting": "[11]", "result": 92, "unit": "%"}, {"measurement": "Activity", "setting": "[12]", "result": 56, "unit": "%"}, {"measurement": "Activity", "setting": "[13]", "result": 92, "unit": "%"}, {"measurement": "Activity", "setting": "[14]", "result": 100, "unit": "%"}, {"measurement": "Activity", "setting": "[15]", "result": 83, "unit": "%"}, {"measurement": "Activity", "setting": "[16]", "result": 96, "unit": "%"}, {"measurement": "Activity", "setting": "[17]", "result": 100, "unit": "%"}, {"measurement": "Activity", "setting": "[18]", "result": 3.1, "unit": "%"}, {"measurement": "Activity", "setting": "[19]", "result": 82, "unit": "%"}, {"measurement": "Activity", "setting": "[20]", "result": 82, "unit": "%"}, {"measurement": "Activity", "setting": "[21]", "result": 94, "unit": "%"}, {"measurement": "Activity", "setting": "[22]", "result": 1.9, "unit": "%"}, {"measurement": "Activity", "setting": "[23]", "result": 100, "unit": "%"}, {"measurement": "Activity", "setting": "[24]", "result": 2.3, "unit": "%"}]}
